Assay outcomes (PubChem BioAssay)
Hits are enriched below; roughly 1.9% of the tested compounds scored in any of these assays.
PGC1a acetyl inh – lowers PGC1a acetylation signal in U2OS cells. AlphaScreen anti-acetyl-lysine; with virally co-expressed GCN5 acetyltransferase. inhibition, % at 15.6 µM. 0.17% of 350,000 active. AID 651687;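 active = every replicate shows inhibition of at least 40%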;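 note: 0% = neutral control wells and 100% = positive control wells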
XiGFP reactiv – reactivates the inactive X chromosome in mouse fibroblasts; XiGFP mouse fibroblasts, % GFP-positive cells imaging, 3 d; cells co-treated with 5-aza-dC sensitizer; scaled so ellipticine positive control = 100%; activation, % at 7.58 µM; 0.055% of 360,000 active; AID 743238;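 active = mean normalized replicate activation at least 10% and every replicate at or above 10%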;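 note: 0% = median of on-plate neutral control wells and 100% = ellipticine 6 µM median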
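Material: SV40-immortalized XiGFP fibroblast cells, line 68-5-11 | Buffer or medium: DMEM containing 5-aza-dC | Dosing: One concentration, pinned | Times: 3 d treatment, 15 min room-temperature fixation | Controls: Ellipticine 6 µM positive control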
FN deposit inh – fibronectin deposition inhibition; AH1F fibroblasts, Alexa488-fibronectin deposition fluorescence, overnight; inhibition, % at 12.6 µM; 0.086% of 350,000 active;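 active = mean inhibition across replicates of 30% or more, regardless of how many single replicates reach that level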;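 note: positive control wells lacked labelled fibronectin entirely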
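test system = AH1F fibroblasts assembling fluorescent fibronectin matrix | quantity = 10000 AH1F cells per well | buffer or medium = DMEM plus 2% serum, read in PBS | doses = single dose, pinned | incubation = 1 h cell attachment, overnight exposure to compound and label | detection = fluorescence at 485 nm excitation, 525 nm emission | read-out basis = inhibition from reduced deposited-fibronectin fluorescence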
DENV2 CPE – protects cells from dengue virus 2 cytopathic effect; 1.7% of 350,000 active; DENV2-infected cells, cytopathic effect rescue, plate reader; CPE inhibition, % at 9.99 µM; in the data active = CPE inhibition above about 20%, passing the limit was not always enough; tested in BHK-21 cells;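 note: 0% = median of neutral control wells and 100% = median of positive control wells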
Cneo AK release – Cryptococcus neoformans lysis via adenylate kinase release | C. neoformans lysis, adenylate kinase release luminescence, 4 h; normalised: neutral wells 0, clomiphene wells 100 | lysis activity, % at 15 µM | 0.2% of 360,000 active | AID 651654;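 active = mean lysis activity across replicates of at least 80%, whatever share of replicates individually reach that level; inactive = mean lysis activity below 80%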
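Test system: log-phase Cryptococcus neoformans yeast cells. Input: 5 × 10^6 yeast cells/mL. Medium: fresh YPD growth medium. Doses: single dose. Incubation: static 4 h at 37 °C with compound, 1 h detection. Measured by: luminescent adenylate kinase detection reagent. Read-out: signal increase indicating cell lysis. Benchmarks: Clomiphene.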
F508del corr – CFTR F508del correction in bronchial cells | 0.36% of 350,000 active | activity (quench increase), % at 7.58 µM | CFBE cells, YFP halide quenching; stimulated with forskolin plus potentiator P3; % fluorescence drop versus neutral controls;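 active = mean added fluorescence quench of at least 8% versus neutral control, with both replicates also reaching 8%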;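 note: cells transiently co-express mutant CFTR-F508del with the halide-sensitive YFP; corrector assay measuring rescue of mutant channel to the surface after 24 h compound exposure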
An asterisk follows results filed as active; u = inconclusive; x = not tested or not shown; ! = not active in a repeat.

SMILES	PGC1a acetyl inh	XiGFP reactiv	FN deposit inh	DENV2 CPE	Cneo AK release	F508del corr
C[C@H](CO)N1C[C@H](C)[C@H](CN(C)S(=O)(=O)c2ccc(F)cc2)Oc2ncc(C#Cc3ccccc3)cc2C1=O	-8	-1	x	x	x	-5
CCn1c(=O)n(CC)c2cc(N3CCCC3)c(NC(=O)c3ccccc3)cc21	5	0	2	u	-1	1
OC[C@@H]1[C@@H](c2ccc(-c3cccc(F)c3)cc2)[C@@H]2CN(Cc3cncnc3)CCCCN12	-2	0	3	47*	1	3
CCC(=O)N1CCN(c2ccc(NC(=O)c3ccc([N+](=O)[O-])o3)cc2Cl)CC1	30	0	60*	x	x	4
C[C@@H]1CN([C@H](C)CO)S(=O)(=O)c2ccc(C3=CCCCC3)cc2O[C@H]1CN(C)Cc1ccccc1	43*	0	8	x	x	0
COCC#Cc1ccc([C@@H]2[C@@H](CO)N3CCCCN(C(=O)COC)C[C@H]23)cc1	1	0	x	34*	-2	1
C[C@@H]1CN([C@@H](C)CO)C(=O)c2cc(-c3ccc(C#N)cc3)cnc2O[C@@H]1CN(C)Cc1cncnc1	0	0	-8	x	x	0
O=C(c1ccc(Cl)c(NC2=NC3CS(=O)(=O)CC3S2)c1)N1CCN(c2ccccc2)CC1 (configuration not stated)	1	0	3	-4	-1	1
C[C@H](CO)N1C[C@H](C)[C@@H](CN(C)Cc2ccc3c(c2)OCO3)OCCCC[C@H](C)Oc2ccc(N(C)C)cc2C1=O	-7	0	x	124*	x	2
C[C@H](CO)N1C[C@H](C)[C@H](CN(C)Cc2ccncc2)Oc2cc(C3=CCCC3)ccc2S1(=O)=O	-17	-1	4	36*	-1	-2
C[C@@H]1CN([C@@H](C)CO)C(=O)c2cc(NC(=O)Nc3ccc(C(F)(F)F)cc3)ccc2O[C@@H]1CN(C)C	-11	-1	7	22*	2	-1
O=[N+]([O-])c1ccc(N=Nc2c(Cl)cc(O)cc2Cl)cc1	-53	0	14	-2	-10	10*
Cc1cccc(C=Nc2ccc3c4c(cccc24)CC3)c1O	x	0	-56	x	x	x
O=C(C[C@@H]1CC[C@@H]2[C@H](COC[C@@H](O)CN2C(=O)c2ccccc2)O1)Nc1ccccc1	-2	0	-3	1	0	0
Cc1ccc(S(=O)(=O)Nc2ccc3c(c2)C(=O)N([C@H](C)CO)C[C@H](C)[C@H](CN(C)S(=O)(=O)c2ccc(Cl)cc2)OCCCC[C@@H](C)O3)cc1	-3	0	-11	66*	0	4
COc1ccc(NC(=O)N(C)C[C@@H]2Oc3ccc(NS(=O)(=O)c4ccccc4)cc3CC(=O)N([C@H](C)CO)C[C@@H]2C)cc1	3	0	x	39*	x	-3
CC(=O)C1=C(C)N(Cc2ccc(Cl)cc2)C(=S)NC1c1ccccc1 (configuration not stated)	x	0	-7	15	x	-3
CCCC(=O)Nc1ccc2c(c1)OC[C@@H](C)N(Cc1ccncc1)C[C@@H](C)[C@@H](OC)CN(C)C2=O	2	0	-5	-7	0	0
O=C(c1cccnc1)N1C[C@H]2[C@@H](c3ccccc31)[C@@H](CO)N2Cc1ccc2c(c1)OCO2	-6	0	x	26*	43	4
Cc1cccc(N(CC(=O)NC2CC2)S(=O)(=O)c2ccc(Cl)cc2)c1	x	0	-1	50*	0	1
O=C(C[C@@H]1CC[C@H]2[C@@H](COC[C@@H](O)CN2C(=O)c2ccccc2)O1)Nc1ccc(-c2ccccc2)cc1	15	0	-7	48*	-5	-1
C[C@H](CO)N1C[C@H](C)[C@@H](CN(C)Cc2ccc(Oc3ccccc3)cc2)Oc2c(NC(=O)Cc3ccccc3)cccc2C1=O	x	-1	x	x	x	x
O=C(c1ccncc1)N1CC2(C1)[C@H](c1ccccc1)[C@H](CO)N2C(=O)c1ccncc1	3	0	x	-16	x	-1
